Measurements as given in ChEMBL document CHEMBL3102768, “Synthesis, biological evaluation and SAR of 3-benzoates of ingenol for treatment of actinic keratosis and non-melanoma skin cancer” (Bioorg Med Chem Lett, 2014).

Assays:
[1] = target: Protein kinase C delta type (Homo sapiens, UniProt Q05655); assay: Activation of PKCdelta (unknown origin) after 40 mins
In short: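 In vitro PKCδ phosphorylation of a PKC peptide substrate, with 0.05 mg/mL phosphatidylserine and no diacylglycerol. Compounds were tested as a twelve-point semilog dilution series starting at 10 µM. The reaction was started with ATP and run 40 min at room temperature.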

[2] = Immunostimulatory activity in polymorphonuclear leukocytes (unknown origin) assessed as induction of oxidative burst after 40 mins by fluorescence assay; assay type: functional, cell-based
In short: (§1)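 PMN were isolated from fresh buffy coats. Cells were incubated 40 min at ambient temperature with titrated compound (top concentration 10 µM) pre-mixed with hydroethidine. Respiratory burst was read as fluorescence at ex 485/em 579 nm. EC50 is the concentration giving 50% of the maximum effect of ingenol 3-angelate; Emax is the maximal response relative to it.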

[3] = Chemical stability of the compound in aqueous buffer with less than 30% organic solvent assessed as compound recovery at pH 7.4 measured over 16 hrs by HPLC analysis; assay type: physicochemical; conditions: read-out: Drug recovery
In short: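 A DMSO stock was diluted into pre-heated (37 °C) aqueous buffer pH 7.4 to ≤30% v/v organic content. The solution was held at 37 °C in the HPLC autosampler and injected within 5 min, then repeatedly over 16 h. Recovery was taken from the decrease in compound peak area, with UV detection normally at 270 nm.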

Keratinocyte [4] = assay: Induction of proimflammatory activity in human primary epidermal keratinocytes assessed as IL-8 release after 6 hrs relative to ingenol 3-angelate; assay type: functional
In short: (§2)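 Adult log-phase primary epidermal keratinocytes were seeded at 10,000 cells/well. Cells were incubated with titrated compound for 6 h at 37 °C in 5% CO2. Secreted IL8 was measured by Meso Scale 4-spot cytokine plates or by HTRF. EC50 and Emax were referenced to the maximal response of ingenol 3-angelate.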

HeLa = assay: Induction of necrosis in human HeLa cells assessed as remaining metabolic activity after 30 mins by resazurin dye-based assay; assay type: functional; conditions: 0.5 h, read-out: LC50 (the source's name)
In short: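 HeLa cells were exposed to increasing concentrations up to 400 µM for 30 min at 37 °C. Metabolic activity was then measured with a resazurin-based dye (PrestoBlue). LC50 is the concentration giving 50% loss of metabolic activity.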

Keratinocyte [5] = assay: Induction of proimflammatory activity in human primary epidermal keratinocytes assessed as IL-8 release after 6 hrs; assay type: functional, cell-based; in short: as §2
[6] = Immunostimulatory activity in polymorphonuclear leukocytes (unknown origin) assessed as induction of oxidative burst after 40 mins by fluorescence assay relative to ingenol 3-angelate; assay type: functional; in short: as §1
Keratinocyte [7] = assay: Induction of proimflammatory activity in human primary epidermal keratinocytes assessed as TNFalpha release after 6 hrs relative to ingenol 3-angelate; assay type: functional
In short: (§3)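 Adult log-phase primary epidermal keratinocytes were seeded at 10,000 cells/well. Cells were incubated with titrated compound for 6 h at 37 °C in 5% CO2. Secreted TNFα was measured by Meso Scale 4-spot cytokine plates. EC50 and Emax were referenced to the maximal response of ingenol 3-angelate.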

Keratinocyte [8] = assay: Induction of proimflammatory activity in human primary epidermal keratinocytes assessed as TNFalpha release after 6 hrs; assay type: functional, cell-based; in short: as §3

Chain of Protein kinase C delta type (Q05655 whole entry): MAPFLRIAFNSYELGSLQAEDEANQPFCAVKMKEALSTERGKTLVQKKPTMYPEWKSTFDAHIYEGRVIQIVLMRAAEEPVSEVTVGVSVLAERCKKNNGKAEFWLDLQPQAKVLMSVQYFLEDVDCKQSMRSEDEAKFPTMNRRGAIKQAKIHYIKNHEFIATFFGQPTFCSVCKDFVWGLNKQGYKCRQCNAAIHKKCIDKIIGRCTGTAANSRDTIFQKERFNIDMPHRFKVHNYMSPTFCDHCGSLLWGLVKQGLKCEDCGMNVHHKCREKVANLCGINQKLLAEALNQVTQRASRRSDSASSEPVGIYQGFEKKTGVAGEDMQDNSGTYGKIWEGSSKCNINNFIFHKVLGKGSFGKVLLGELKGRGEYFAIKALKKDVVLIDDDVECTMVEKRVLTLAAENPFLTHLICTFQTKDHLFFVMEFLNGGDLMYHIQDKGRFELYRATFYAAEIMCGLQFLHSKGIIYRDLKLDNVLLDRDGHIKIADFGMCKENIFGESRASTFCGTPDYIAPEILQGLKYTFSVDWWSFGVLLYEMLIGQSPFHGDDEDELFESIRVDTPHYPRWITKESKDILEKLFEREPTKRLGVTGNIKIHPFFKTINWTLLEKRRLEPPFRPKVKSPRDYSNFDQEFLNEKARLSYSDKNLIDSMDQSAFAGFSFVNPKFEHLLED

Structure (SMILES) | EC50 [1] | EC50 [2] | remaining at 16 h [3] | Emax (Keratinocyte [4]) | CC50 (HeLa) | EC50 (Keratinocyte [5]) | Emax [6] | Emax (Keratinocyte [7]) | EC50 (Keratinocyte [8])
CC1=C[C@]23C(=O)[C@@H](C=C(CO)[C@@H](O)[C@]2(O)[C@H]1OC(=O)c1ccccc1Nc1ccccc1)[C@H]1[C@@H](C[C@H]3C)C1(C)C | 4.2 nM | 11 nM | 58% | 103% | 307000 nM | 3.7 nM | 129% | 120% | 5 nM
CC1=C[C@]23C(=O)[C@@H](C=C(CO)[C@@H](O)[C@]2(O)[C@H]1OC(=O)c1ccccc1C)[C@H]1[C@@H](C[C@H]3C)C1(C)C |  | 5.7 nM | 73% | 58% | 115000 nM | 15 nM | 107% | 64% | 13 nM
CC1=C[C@]23C(=O)[C@@H](C=C(CO)[C@@H](O)[C@]2(O)[C@H]1OC(=O)c1c(Cl)cccc1Cl)[C@H]1[C@@H](C[C@H]3C)C1(C)C | 19.8 nM | 21 nM | > 95% | 45% | 59000 nM | 113 nM | 123% | 42% | 278 nM
CC1=C[C@]23C(=O)[C@@H](C=C(CO)[C@@H](O)[C@]2(O)[C@H]1OC(=O)c1c(N)cccc1Cl)[C@H]1[C@@H](C[C@H]3C)C1(C)C |  | 7.1 nM | 93% | 104% | 185000 nM | 20 nM | 161% | 108% | 28 nM
COc1cccc(N)c1C(=O)O[C@H]1C(C)=C[C@]23C(=O)[C@@H](C=C(CO)[C@@H](O)[C@]12O)[C@H]1[C@@H](C[C@H]3C)C1(C)C |  | 25 nM | > 95% | 111% |  | 41 nM | 109% | 83% | 108 nM
CNc1cccc(F)c1C(=O)O[C@H]1C(C)=C[C@]23C(=O)[C@@H](C=C(CO)[C@@H](O)[C@]12O)[C@H]1[C@@H](C[C@H]3C)C1(C)C |  | 9.3 nM | 74% | 145% | 152000 nM | 3 nM | 123% | 174% | 4.1 nM
CC1=C[C@]23C(=O)[C@@H](C=C(CO)[C@@H](O)[C@]2(O)[C@H]1OC(=O)c1ccccc1N)[C@H]1[C@@H](C[C@H]3C)C1(C)C |  | 15 nM | 58% | 101% | 199000 nM | 3.4 nM | 116% | 112% | 5.5 nM
CC1=C[C@]23C(=O)[C@@H](C=C(CO)[C@@H](O)[C@]2(O)[C@H]1OC(=O)c1ccccc1OC(C)C)[C@H]1[C@@H](C[C@H]3C)C1(C)C |  | 8.7 nM | 65% | 105% | 192000 nM | 2.7 nM | 113% | 101% | 4 nM
CC(=O)Nc1cccc(C)c1C(=O)O[C@H]1C(C)=C[C@]23C(=O)[C@@H](C=C(CO)[C@@H](O)[C@]12O)[C@H]1[C@@H](C[C@H]3C)C1(C)C | 988 nM | 538 nM | 82% | 92% |  | 534 nM | 113% | 92% | 632 nM
CC1=C[C@]23C(=O)[C@@H](C=C(CO)[C@@H](O)[C@]2(O)[C@H]1OC(=O)c1ccccc1Oc1ccccc1)[C@H]1[C@@H](C[C@H]3C)C1(C)C | 13.1 nM | 9.4 nM | 80% | 87% | 83000 nM | 1.1 nM | 98% | 86% | 1.4 nM
CNc1cccc(C)c1C(=O)O[C@H]1C(C)=C[C@]23C(=O)[C@@H](C=C(CO)[C@@H](O)[C@]12O)[C@H]1[C@@H](C[C@H]3C)C1(C)C |  | 46 nM | > 95% | 127% | 105000 nM | 12 nM | 136% | 143% | 16 nM
CC1=C[C@]23C(=O)[C@@H](C=C(CO)[C@@H](O)[C@]2(O)[C@H]1OC(=O)c1c(N)cccc1F)[C@H]1[C@@H](C[C@H]3C)C1(C)C |  | 12 nM | 66% | 104% | 201000 nM | 8.6 nM | 133% | 104% | 10 nM
CNc1cccc(Cl)c1C(=O)O[C@H]1C(C)=C[C@]23C(=O)[C@@H](C=C(CO)[C@@H](O)[C@]12O)[C@H]1[C@@H](C[C@H]3C)C1(C)C |  | 21 nM | > 95% | 105% | 145000 nM | 18 nM | 124% | 97% | 21 nM
CC1=C[C@]23C(=O)[C@@H](C=C(CO)[C@@H](O)[C@]2(O)[C@H]1OC(=O)c1c(C)cccc1Cl)[C@H]1[C@@H](C[C@H]3C)C1(C)C |  | 6.6 nM | > 95% | 52% | 126000 nM | 51 nM | 130% | 52% | 54 nM
CCCCCCCCCCCCNc1ccccc1C(=O)O[C@H]1C(C)=C[C@]23C(=O)[C@@H](C=C(CO)[C@@H](O)[C@]12O)[C@H]1[C@@H](C[C@H]3C)C1(C)C |  | 25 nM |  | 111% | 400000 nM | 16 nM | 78% | 150% | 14 nM
CC1=C[C@]23C(=O)[C@@H](C=C(CO)[C@@H](O)[C@]2(O)[C@H]1OCc1ccccc1)[C@H]1[C@@H](C[C@H]3C)C1(C)C | > 10000 nM | 4540 nM | > 95% | 58% | 378000 nM | 4520 nM |  |  | 
CCCCCCCCCCCCCCCCNc1ccccc1C(=O)O[C@H]1C(C)=C[C@]23C(=O)[C@@H](C=C(CO)[C@@H](O)[C@]12O)[C@H]1[C@@H](C[C@H]3C)C1(C)C |  | 1340 nM | 90% | 125% |  | 61 nM | 94% | 120% | 200 nM
CC1=C[C@]23C(=O)[C@@H](C=C(CO)[C@@H](O)[C@]2(O)[C@H]1OC(=O)c1ccccc1NCc1ccccc1)[C@H]1[C@@H](C[C@H]3C)C1(C)C |  | 8.6 nM | 65% | 115% | 168000 nM | 1.2 nM | 127% | 128% | 1.5 nM
CC1=C[C@]23C(=O)[C@@H](C=C(CO)[C@@H](O)[C@]2(O)[C@H]1OC(=O)c1ccccc1)[C@H]1[C@@H](C[C@H]3C)C1(C)C | 6.1 nM | 6 nM |  | 54% |  |  | 110% | 60% | 
CC1=C[C@]23C(=O)[C@@H](C=C(CO)[C@@H](O)[C@]2(O)[C@H]1OC(=O)c1c(C)cccc1NCc1ccccc1)[C@H]1[C@@H](C[C@H]3C)C1(C)C |  | 42 nM | > 95% | 122% | 187000 nM | 3.8 nM | 103% | 126% | 7.6 nM
COc1cccc(NCc2ccccc2)c1C(=O)O[C@H]1C(C)=C[C@]23C(=O)[C@@H](C=C(CO)[C@@H](O)[C@]12O)[C@H]1[C@@H](C[C@H]3C)C1(C)C |  | 23 nM | > 95% | 117% | 400000 nM | 6.6 nM | 112% | 120% | 19 nM
C/C=C(/C)C(=O)O[C@H]1C(C)=C[C@]23C(=O)[C@@H](C=C(CO)[C@@H](O)[C@]12O)[C@H]1[C@@H](C[C@H]3C)C1(C)C [INGENOL MEBUTATE] |  | 8.7 nM |  |  | 230000 nM |  |  |  | 
CC1=C[C@]23C(=O)[C@@H](C=C(CO)[C@@H](O)[C@]2(O)[C@H]1OC(=O)c1ccccc1C(C)C)[C@H]1[C@@H](C[C@H]3C)C1(C)C |  | 11 nM | 70% | 86% | 110000 nM | 4.4 nM | 120% | 96% | 5.7 nM
